# From PubChem
# Rows were chosen to be rich in hits. Some 2.7% of all compounds tested hit in one or more screens of this group.
# MsrA act: bovine MsrA enzyme activators, primary screen, biochemical, absorbance, HTS; AID 602163, 2012; 0.3% of 360,000 active; activation, % at 10.6 µM; purified bovine MsrA, absorbance read-out; Methionine sulfoxide reductase A (Bos taurus); in the data active = activation above about 7.5%;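 also: 0% = vehicle and 100% = reference activator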
# ASAP1 GAP inh: inhibitors of human ASAP1 ArfGAP activity, primary screen, biochemical, fluorescence polarization; Arf-GAP with SH3 domain, ANK repeat and PH domain-containing protein 1 (Homo sapiens), …; inhibition, % at 16.5 µM; ASAP1-stimulated ARF1 GTP hydrolysis, GDP FP detection; 0.19% of 360,000 active; in the data active = inhibition above about 25%;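 also: 0% = vehicle with enzyme and substrate and 100% = no enzyme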
# NR1D1 modulator: modulators of Rev-erb alpha DNA binding, primary screen, biochemical, FITC-DNA, fluorescence polarization, uHTS; Nuclear receptor subfamily 1 group D member 1 (Homo sapiens), P20393; Rev-erbα–FITC-DNA binding, 90 min; activity, % at 10 µM; 0.79% of 370,000 active; AID 1259318, 2017;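 active = activity above about 14%, limit read from the data; passing the limit was not always enough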;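 also: 0% = DMSO wells with 35 nM protein and 100% = DMSO wells with 750 nM protein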
# ARFGAP1 inhibitor: inhibitors of rat ARFGAP1 GAP activity, primary screen, biochemical, fluorescence polarization, GDP tracer. inhibition, % at 16.5 µM. Arfgap1-stimulated ARF1 GTP hydrolysis, GDP FP detection. ADP-ribosylation factor GTPase-activating protein 1 (Rattus norvegicus), Q62848. 0.26% of 360,000 active;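 active = inhibition above a per-plate limit, mean inhibition of low control wells plus 3 SD, cut at about 25% in these data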;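 also: 0% = DMSO wells with enzyme and 100% = wells lacking Arfgap1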
#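 Material: rat Arfgap1 catalytic domain, aa 1-136; also added: human ARF1(Δ1-17)-GTP substrate; compound dosing: one concentration, 16.5 µM, DMSO 1.26%; incubation: GTP hydrolysis reaction 2 h at 25 °C; measured by: Tracer-displacement fluorescence polarization with EDTA stop, 620/688 nm; evaluation: % inhibition from polarization; repeats: one replicate per compound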
# sPLA2-III inh: human group III sPLA2 inhibitors, primary screen, biochemical, QFRET, BODIPY PC-A2 liposome substrate | Group 3 secretory phospholipase A2 (Homo sapiens), Q9NZ20 | QFRET BODIPY PC-A2 liposome hydrolysis, fluorescence | inhibition, % at 12.2 µM | 0.56% of 370,000 active | AID 743126, 2013;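 active = inhibition above mean plus 3 SD of compounds lying within the high and low control bounds, cut at about 19% in these data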;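 also: 0% = median of test compound wells and 100% = no enzyme DMSO wells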
# MsrA inhibitor: bovine MsrA enzyme inhibitors, primary screen, biochemical, absorbance, HTS; inhibition, % at 15.5 µM; 0.75% of 360,000 active; purified bovine MsrA, absorbance read-out; in the data active = inhibition above about 4.5%;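 also: 0% = vehicle wells with enzyme and 100% = reference inhibitor wells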
# ARFGAP1 confirm: ARFGAP1 inhibitor hit confirmation, biochemical, fluorescence polarization, triplicate; shares compounds with ARFGAP1 inhibitor; ARFGAP1-stimulated ARF1 GTP hydrolysis, GDP tracer FP; inhibition, % at 16.5 µM; 30% of 890 active;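 active = average inhibition over triplicates above the hit cutoff set in the earlier primary screen, cut at about 25% in these data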;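 also: 0% = Arfgap1 plus ARF1-GTP with DMSO and 100% = wells lacking Arfgap1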
# Target sequence (Q62848 whole entry, looked up): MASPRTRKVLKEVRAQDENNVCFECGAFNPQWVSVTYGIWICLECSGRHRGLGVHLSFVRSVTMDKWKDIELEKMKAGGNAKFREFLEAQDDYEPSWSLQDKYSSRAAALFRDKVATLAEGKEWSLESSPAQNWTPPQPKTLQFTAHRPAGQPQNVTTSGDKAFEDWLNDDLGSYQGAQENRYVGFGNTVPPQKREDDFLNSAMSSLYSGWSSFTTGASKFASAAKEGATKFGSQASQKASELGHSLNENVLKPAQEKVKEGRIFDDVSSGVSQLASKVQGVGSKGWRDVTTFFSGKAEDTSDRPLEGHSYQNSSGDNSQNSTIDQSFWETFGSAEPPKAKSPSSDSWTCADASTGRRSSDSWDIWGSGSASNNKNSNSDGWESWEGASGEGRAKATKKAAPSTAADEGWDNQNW
# Starred values were filed as active, the others as inactive; nt = no result shown.
SMILES,MsrA act,ASAP1 GAP inh,NR1D1 modulator,ARFGAP1 inhibitor,sPLA2-III inh,MsrA inhibitor,ARFGAP1 confirm
COc1cc2oc(-c3ccc(O)cc3)cc(=O)c2c(O)c1OC,-5,8,-2,36*,-11,4,8
COc1ccc(NC(=O)Cn2nnc(C(=O)Nc3ccc(F)c(Cl)c3)c2N)cc1,-1,11,8,27*,-1,1,36*
Cc1ccc(C)c(C(Nc2ccccc2)c2ccc3ccc(C)nc3c2O)c1 (centres undefined),nt,1,-2,1,19,0,nt
CC(=O)Nc1cccc(-c2cc(NC=O)c3ncc(-c4ccc(C(C)=O)cc4)n3c2)c1,-3,19,-7,25*,-5,1,19
CCn1c(COc2cc(C)ccc2C(C)C)nnc1SCC(=O)Nc1nccs1,-3,-6,-4,25*,11,0,-5
C=CCNc1nc(NCc2ccc(N(C)C)cc2)c2sc(-c3ccccc3)cc2n1,-8,8,4,46*,11,1,9
Cc1ccc(NC(=O)C2C3/C=C\CCCCC32)cc1C (centres undefined),-9,9,6,44*,1,0,-3
CCN(CC)C(=O)CN(c1cccc(C(F)(F)F)c1)S(C)(=O)=O,-11,7,-9,31*,3,1,-6
C=NC(C(=O)N[C@H]1C(=O)N2C1SC(C)(C)C2C(=O)O)c1ccccc1 (some centres undefined),nt,nt,5,nt,nt,nt,nt
S=C(Nc1ccc(Br)cc1)OCCN1CCCC12CCC(c1ccccc1)CC2 (centres undefined),nt,nt,-1,nt,1,nt,nt
N#Cc1nc(-c2ccc(OCc3ccc(Cl)cc3)cc2)oc1N1CCC(C(N)=O)CC1,-1,22,-8,-1,2,-1,nt
COc1ccc(C(=O)Nc2nc3ccc(OC)cc3s2)cc1,-14,9,11,17,-8,1,nt
Cc1ccc(C(=O)N/N=C\c2ccccc2[N+](=O)[O-])cn1,-4,6,-3,-1,0,-1,nt
CCOc1cc(/C=C2\SC(=N)N(c3nonc3N)C2=O)ccc1OCCN1CCOCC1,-1,23,11,32*,-23,4,38*
COc1ccc(-c2nc(C(=O)NCCCN3CCOCC3)cc3c2[nH]c2ccccc23)cc1OC,1,17,-3,28*,-10,1,14
Cc1cccc(NC(=S)NNC(=O)CCn2nc(C)c([N+](=O)[O-])c2C)c1,-12,-9,1,-7,17,1,nt
CS(=O)(=O)N1CCC[C@]2(CC[C@H](CCC#N)O2)C1,nt,nt,5,nt,6,nt,nt
Cc1ccc(OCC(O)CN2C(=O)NC(C)(C)C2=O)cc1 (centres undefined),-4,0,-1,35*,3,0,-1
COc1ccc2nc(NC(=O)Cn3cnc4ccccc4c3=O)sc2c1,-2,7,-2,27*,-1,-1,8
COC(=O)N/N=C/c1cc(Br)ccc1O,-3,6,-3,9,8,1,nt
Cc1ccc(/C=C(\CCC(=O)O)c2nc3ccccc3s2)cc1[N+](=O)[O-],-5,18,1,31*,-25,4,39*
